The source made the active and inactive calls. No cut-off for these calls is given here.
Columns and labels:
[1] = AUC (0 to 6 hrs) in human at 175 mg, po QID administered on day 1 followed by 2-days wash out period after which dosing continued up to day 11 measured on day 4; format: ADME, organism-based; parameters: time < 6 hr, dose 175 mg, route oral; settings: plasma
Procedure, shortened: (§1)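 Double-blind, placebo-controlled, randomized dose-escalation study in healthy male volunteers, six cohorts of eight (six active, two placebo). Oral dose on day 1, two-day washout, then dosing days 4–11; the 200 mg qd cohort was titrated over days 1–4. Venous blood taken predose and at 0.5–12 h on days 1, 4 and 11; plasma drug measured. τ 12 h (bid), 24 h (qd), 8 h (tid), 6 h (qid).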

[2] = AUC (0 to 12 hrs) in human at 100 mg, po BID administered on day 1 followed by 2-day wash out period after which dosing continued up to day 11 measured on day 11; format: ADME, organism-based; parameters: time < 12 hr, dose 100 mg, route oral; settings: plasma; procedure, shortened: as §1
Rattus norvegicus = test: Antidyslipedic activity in fasted Sprague-Dawley rat assessed as decrease in free fatty acid level at 0.1 to 30 mg/kg, po by NEFA C-free fatty acid assay; format: functional; parameters: scale not given: the % may be the effect or the level left; settings: dose mg/kg 0.1-30
Procedure, shortened: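 Male Sprague-Dawley rats fasted, compound by oral gavage, serial plasma sampling after dosing for free fatty acids over a time course; vehicle-dosed control group.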

[3] = Volume of distribution in Sprague-Dawley rat at 2 mg/kg, iv; format: ADME, organism-based; parameters: dose 2 mg/kg, route intravenous; settings: in vivo
Procedure, shortened: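 Male Sprague–Dawley rats dosed iv at 2 mg/kg in 80% PEG400/20% phosphate buffered saline. Jugular vein blood was serially sampled over 24 h, and plasma was prepared from sodium heparin blood. Plasma was analysed by HPLC/MS/MS (LLOQ 1 ng/mL, ULOQ 2000 ng/mL).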

[4] = AUC (0 to 12 hrs) in human at 150 mg, po BID administered on day 1 followed by 2-day wash out period after which dosing continued up to day 11 measured on day 4; format: ADME, organism-based; parameters: dose 150 mg, time < 12 hr, route oral; settings: plasma; procedure, shortened: as §1
Homo sapiens [5] = test: Antidyslipedic activity in human assessed as decrease in free fatty acid level at 50 to 200 mg, po administered as a single dose measured up to 8 hrs relative to placebo control; format: functional, organism-based
[6] = Tmax in human at 50 mg, po BID administered on day 1 followed by 2-day wash out period after which dosing continued up to day 11 measured on day 11; format: ADME, organism-based; settings: in vivo
Procedure, shortened: (§2)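 Double-blind, placebo-controlled, randomized multiple oral dose study in healthy male volunteers (cohorts of eight; six active, two placebo). Dose given on day 1, then a two-day washout, then dosing days 4–11; for the QD arm, subjects were titrated over days 1–4. Venous plasma sampled predose and 0.5, 1, 1.5, 2, 4, 6, 8, 10, 12 h postdose on days 1, 4 and 11. Tmax reported as median (min–max).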

[7] = Apparent half life in human at 100 mg, po BID administered on day 1 followed by 2-day wash out period after which dosing continued up to day 11 measured on day 11; format: ADME, organism-based; settings: in vivo, read-out: t1/2(app) (converted); procedure, shortened: as §1
[8] = molecular target: Hydroxycarboxylic acid receptor 3 (Homo sapiens) (UniProt P49019); test: Agonist activity at human GPR109b assessed as decrease in forskolin-stimulated cAMP production by HTRF assay; format: functional
Sequence of Hydroxycarboxylic acid receptor 3 (Homo sapiens) (P49019 whole entry): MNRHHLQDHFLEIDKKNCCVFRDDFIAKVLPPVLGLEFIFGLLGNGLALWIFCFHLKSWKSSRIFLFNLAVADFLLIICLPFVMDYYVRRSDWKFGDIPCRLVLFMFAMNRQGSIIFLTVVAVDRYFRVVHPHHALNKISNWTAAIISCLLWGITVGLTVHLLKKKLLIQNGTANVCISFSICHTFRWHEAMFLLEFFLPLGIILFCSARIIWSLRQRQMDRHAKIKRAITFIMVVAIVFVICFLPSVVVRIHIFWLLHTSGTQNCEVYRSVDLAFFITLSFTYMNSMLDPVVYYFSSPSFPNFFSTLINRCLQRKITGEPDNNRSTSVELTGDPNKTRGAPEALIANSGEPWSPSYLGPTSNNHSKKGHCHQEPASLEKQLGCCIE

[9] = Tmax in human at titreated po dose administered from day 1 to 4 followed by 200 mg, po QD administered up to day 11 measured on day 11; format: ADME, organism-based; settings: in vivo; procedure, shortened: as §2
[10] = Cmin in human at 175 mg, po QID administered on day 1 followed by 2-days wash out period after which dosing continued up to day 11 measured on day 4 at 6 hrs; format: ADME, organism-based; settings: in vivo, read-out: Cmin
Procedure, shortened: (§3)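 Healthy male volunteers took part in a double-blind, randomized, placebo-controlled dose-escalation study, with cohorts of 8 (6 on drug, 2 on placebo). Each subject got an oral dose on day 1, then a 2-day washout, then dosing on days 4–11. The 200 mg qd group was titrated over days 1–4. Venous plasma was sampled predose and 0.5–12 h postdose on days 1, 4 and 11, and predose on days 5–10 for troughs.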

[11] = Oral bioavailability in Sprague-Dawley rat at 10 mg/kg; format: ADME, organism-based; settings: in vivo
Procedure, shortened: (§4)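 Male Sprague-Dawley rats were dosed at 10 mg/kg po or 2 mg/kg iv in 80% PEG400/20% phosphate-buffered saline, fasted overnight before the oral dose. Jugular blood was sampled serially from 0.25 to 21 h over 24 h, and heparinized plasma was prepared. Drug was assayed by HPLC/MS/MS (quantitation range 1–2000 ng/mL).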

Homo sapiens [12] = test: Antidyslipidemic activity in human assessed as decrease in free fatty acid level 175 mg, po QID administered on day 1 followed by 2-days wash out period after which dosing continued up to day 11 measured on day 4 and 11; format: functional, organism-based
Procedure, shortened: (§5)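 Healthy male volunteers in a randomized, double-blind, placebo-controlled multiple-dose study, six active and two placebo subjects per cohort. Oral dosing on day 1, two-day washout, then days 4–11, with titration over days 1–4 for the qd arm.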

[13] = Oral bioavailability in rhesus monkey; format: ADME, organism-based, Macaca mulatta; settings: in vivo
[14] = AUC (0 to 24 hrs) in human at titreated po dose administered from day 1 to 4 followed by 200 mg, po QD administered up to day 11 measured on day 11; format: ADME, organism-based; parameters: time < 24 hr, dose 200 mg, route oral; settings: plasma; procedure, shortened: as §1
[15] = Tmax in human at 175 mg, po QID administered on day 1 followed by 2-days wash out period after which dosing continued up to day 11 measured on day 4; format: ADME, organism-based; settings: in vivo; procedure, shortened: as §2
Mus musculus = test: Dose normalized Cmax in po dosed mouse; format: ADME, organism-based; settings: in vivo
[16] = Cmin in human at 150 mg, po BID administered on day 1 followed by 2-day wash out period after which dosing continued up to day 11 measured on day 1 at 12 hrs; format: ADME, organism-based; settings: in vivo, read-out: Cmin; procedure, shortened: as §3
[17] = Plasma clearance in Sprague-Dawley rat at 2 mg/kg, iv; format: ADME, organism-based; parameters: dose 2 mg/kg, route intravenous; procedure, shortened: as §4
Homo sapiens [18] = test: Antidyslipidemic activity in dyslipidemia patient assessed as change in HDL-c level at 150 mg administered TID during four week study relative to control; format: functional
[19] = Cmin in human at 150 mg, po TID administered on day 1 followed by 2-days wash out period after which dosing continued up to day 11 measured on day 11 at 8 hrs; format: ADME, organism-based; settings: in vivo, read-out: Cmin; procedure, shortened: as §3
[20] = Cmin in human at 175 mg, po QID administered on day 1 followed by 2-days wash out period after which dosing continued up to day 11 measured on day 11 at 6 hrs; format: ADME, organism-based; settings: in vivo, read-out: Cmin; procedure, shortened: as §3
[21] = Cmax in human at 150 mg, po BID administered on day 1 followed by 2-day wash out period after which dosing continued up to day 11 measured on day 4; format: ADME, organism-based; parameters: dose 150 mg, route oral; settings: in vivo; procedure, shortened: as §3
Homo sapiens [22] = test: Antidyslipidemic activity in human assessed as decrease in free fatty acid level titreated po dose administered from day 1 to 4 followed by 200 mg, po QD administered up to day 11 measured on day 4 and 11; format: functional, organism-based; procedure, shortened: as §5
Homo sapiens [23] = test: Activation of GPR109a receptor in human assessed as PGD2 metabolite level in urine at 10 to >10 mg, po; format: functional, organism-based
[24] = Cmax in human at 100 mg, po BID administered on day 1 followed by 2-day wash out period after which dosing continued up to day 11 measured on day 4; format: ADME, organism-based; parameters: dose 100 mg, route oral; settings: in vivo; procedure, shortened: as §1
[25] = AUC (0 to 12 hrs) in human at 100 mg, po BID administered on day 1 followed by 2-day wash out period after which dosing continued up to day 11 measured on day 4; format: ADME, organism-based; parameters: time < 12 hr, dose 100 mg, route oral; settings: plasma; procedure, shortened: as §1
Cytochrome P450 3A4 = Cytochrome P450 3A4 (Homo sapiens, UniProt P08684); test: Activity at CYP3A4; format: ADME
Sequence of Cytochrome P450 3A4 (P08684 whole entry): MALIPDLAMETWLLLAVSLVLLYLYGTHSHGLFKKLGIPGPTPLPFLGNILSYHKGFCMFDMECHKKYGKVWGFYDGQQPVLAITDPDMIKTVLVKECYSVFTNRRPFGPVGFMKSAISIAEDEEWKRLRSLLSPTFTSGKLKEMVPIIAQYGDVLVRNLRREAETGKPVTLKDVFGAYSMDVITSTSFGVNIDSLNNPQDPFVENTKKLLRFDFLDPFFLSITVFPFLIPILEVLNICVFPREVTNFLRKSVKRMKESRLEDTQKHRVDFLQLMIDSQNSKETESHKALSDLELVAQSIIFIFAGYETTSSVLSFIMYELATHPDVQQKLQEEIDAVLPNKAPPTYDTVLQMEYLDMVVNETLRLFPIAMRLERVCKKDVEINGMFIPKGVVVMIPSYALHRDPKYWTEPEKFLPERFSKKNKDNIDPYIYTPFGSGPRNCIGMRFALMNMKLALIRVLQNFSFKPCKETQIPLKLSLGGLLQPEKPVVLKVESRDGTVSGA

Compound `O=C(O)c1n[nH]c2c1C[C@H]1C[C@@H]21` has an AUC at 6 h [1] of 0.113 µM·h, an AUC at 12 h [2] of 0.0611 µM·h and an Activity (Rattus norvegicus) of 90%. For the same compound, the Vd [3] was 0.53 L/kg, the AUC at 12 h [4] was 0.0803 µM·h and the Activity (Homo sapiens [5]) was “Active”. For the same compound, the Tmax [6] was 0.5 h, the half-life [7] was 2.2 h and the Activity [8] was “inactive”. It also gave a Tmax [9] of 1.25 h, a concentration at 6 h [10] of 2.92 nM and a bioavailability [11] of 83%. For the same compound, the Activity (Homo sapiens [12]) was “Active”, the bioavailability [13] was 39% and the AUC at 24 h [14] was 0.119 µM·h. The Tmax [15] was 1 h, the Cmax/dose (Mus musculus) was 3.5 µM·kg/mg and the concentration at 12 h [16] was 0.316 nM. For the same compound, the clearance [17] was 17 mL/min/kg, the Activity (Homo sapiens [18]) was 4.6% and the concentration at 8 h [19] was 0.708 nM. For the same compound, the concentration at 6 h [20] was 2.86 nM, the Cmax [21] was 31.7 nM and the Activity (Homo sapiens [22]) was “Active”. The Activity (Homo sapiens [23]) was “Active”, the Cmax [24] was 33.1 nM and the AUC at 12 h [25] was 0.0657 µM·h. The Activity (Cytochrome P450 3A4) was “Not Active”.

Reference: ChEMBL document CHEMBL2057168, “(1aR,5aR)1a,3,5,5a-Tetrahydro-1H-2,3-diaza-cyclopropa[a]pentalene-4-carboxylic acid (MK-1903): a potent GPR109a agonist that lowers free fatty acids in humans” (J Med Chem, 2012)
